In ChEMBL document CHEMBL1124780, “Phenyl selenones: alkyl transfer by selenium-carbon bond cleavage” (J Med Chem, 1990):

Tests used:
[1] = Pseudo first order rate constant of NBP alkylation was determined at 37 degree Centigrade; type: ADME
In short: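 Alkylating agent (0.087 or 0.174 mM) reacted at 37 °C with 4-(4-nitrobenzyl)pyridine (40.6 mM, pseudo-first-order excess). Medium was aqueous acetone (52.2:47.8 v/v) with 17.4 mM Tris-HCl, pH 7.4. k' was taken from plots of log(% remaining alkylating species) vs time.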

[2] = Half-life after NBP alkylation; type: ADME
In short: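 NBP alkylation at 37 °C in aqueous acetone (52.2:47.8, v/v) with 40.6 mM NBP (pseudo-first-order excess), 17.4 mM Tris-HCl pH 7.4, and 0.087 or 0.174 mM alkylating agent. First-order rate constants were taken from plots of log(percent remaining alkylating species) vs time. Adduct was read at 560 nm after triethylamine alkalization.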

L1210 = experiment: In vitro growth inhibition against L1210 murine leukemia cells; type: functional, cell-based; conditions: Mus musculus
In short: (§1)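 Cells were exposed to drug in vitro for 48 h (L1210 murine leukemia; CCRF-CEM human lymphoblast). The value is the drug concentration giving 50% growth inhibition.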

CCRF-CEM [3] = experiment: In vitro growth inhibition against CCRF-CEM human lymphoblast cells; type: functional, cell-based; in short: as §1
SF-539 = experiment: In vitro cytotoxicity was determined against SF-539 human CNS tumor cell line using NCI screen; type: functional, cell-based
CCRF-CEM [4] = experiment: In vitro cytotoxicity was determined against CCRF-CEM human leukemia cell line using NCI screen; type: functional, cell-based
UACC-62 = experiment: In vitro cytotoxicity was determined against UACC-62 human melanoma cell line using NCI screen; type: functional, cell-based
Homo sapiens [5] = species on record: Homo sapiens; experiment: In vitro cytotoxicity was determined against SKLU human non-small cell lung carcinoma cell line using BACTEC screen; type: functional
CCRF-SB = experiment: In vitro cytotoxicity was determined against CCRF-SB human leukemia cell line using NCI screen; type: functional, cell-based
KM-20L2 = experiment: In vitro cytotoxicity was determined against KM20L2 human colon tumor cell line using NCI screen; type: functional, cell-based
SN12C [6] = experiment: (§2) In vitro cytotoxicity was determined against SN12 KI human renal tumor cell line using NCI screen; type: functional, cell-based
M19-MEL = experiment: In vitro cytotoxicity was determined against M19-MEL human melanoma cell line using NCI screen; type: functional, cell-based
UACC-257 = experiment: In vitro cytotoxicity was determined against UACC-257 human melanoma cell line using NCI screen; type: functional, cell-based
UO-31 = experiment: In vitro cytotoxicity was determined against UO-31 human renal tumor cell line using NCI screen; type: functional, cell-based
SK-MEL-5 = experiment: In vitro cytotoxicity was determined against SK-MEL-5 human melanoma cell line using NCI screen; type: functional, cell-based
K562 = experiment: In vitro cytotoxicity was determined against K-562 human leukemia cell line using NCI screen; type: functional, cell-based
SN12C [7] = experiment: as §2; type: functional, cell-based; remark: listed apart in the source
NCI-H460 = experiment: In vitro cytotoxicity was determined against H460 human non-small cell lung carcinoma cell line using NCI screen; type: functional, cell-based
HCT-15 = experiment: In vitro cytotoxicity was determined against HCT-15 human colon tumor cell line using NCI screen; type: functional, cell-based
HOP-62 = experiment: In vitro cytotoxicity was determined against HOP-62 human non-small cell lung carcinoma cell line using NCI screen; type: functional, cell-based
HOP-18 = experiment: In vitro cytotoxicity was determined against HOP-18 human non-small cell lung carcinoma cell line using NCI screen; type: functional, cell-based
A2780 = experiment: In vitro cytotoxicity was determined against A2780 human ovarian cell line using NCI screen; type: functional, cell-based
LOX IMVI = experiment: In vitro cytotoxicity was determined against LOX human melanoma cell line using NCI screen; type: functional, cell-based
SF-268 = experiment: In vitro cytotoxicity was determined against SF-268 human CNS tumor cell line using NCI screen; type: functional, cell-based
SK-MEL-2 = experiment: In vitro cytotoxicity was determined against SK-MEL-2 human melanoma cell line using NCI screen; type: functional, cell-based
OM-1 = experiment: In vitro cytotoxicity was determined against OM-1 human colon tumor cell line using BACTEC screen; type: functional, cell-based
A498 = experiment: In vitro cytotoxicity was determined against A 498 human renal tumor cell line using NCI screen; type: functional, cell-based
HCT-116 = experiment: In vitro cytotoxicity was determined against COLO 320 DM,HCT-15, COLO-205, HCT116 HCC 2998, KM20L2, KM12 human colon tumor cell line using NCI screen; type: functional, cell-based
HOP-19 = experiment: In vitro cytotoxicity was determined against HOP-19 human non-small cell lung carcinoma cell line using NCI screen; type: functional, cell-based
OVCAR-5 = experiment: In vitro cytotoxicity was determined against OVCAR5 human ovarian cell line using NCI screen; type: functional, cell-based
Hs-578T = experiment: In vitro cytotoxicity was determined against Hs 578.T human breast tumor cell line using BACTEC screen; type: functional, cell-based
NCI-H23 = experiment: In vitro cytotoxicity was determined against H23 human non-small cell lung carcinoma cell line using NCI screen; type: functional, cell-based
SF-295 = experiment: In vitro cytotoxicity was determined against SF-295, U251, SNB19 human CNS tumor cell line using NCI screen; type: functional, cell-based
SK-MEL-28 = experiment: In vitro cytotoxicity was determined against SK-MEL-28 human melanoma cell line using NCI screen; type: functional, cell-based
KM12 = experiment: In vitro cytotoxicity was determined against KM12 human colon tumor cell line using NCI screen; type: functional, cell-based
SK-MES-1 = experiment: In vitro cytotoxicity was determined against SKMES human non-small cell lung carcinoma cell line using BACTEC screen; type: functional, cell-based
HCC 2998 = experiment: In vitro cytotoxicity was determined against HCC 2998 human colon tumor cell line using NCI screen; type: functional, cell-based
Homo sapiens [8] = species on record: Homo sapiens; experiment: In vitro cytotoxicity was determined against CALU 3 human non-small cell lung carcinoma cell line using BACTEC screen; type: functional
MOLT-4 = experiment: In vitro cytotoxicity was determined against MOLT-4 human leukemia cell line using NCI screen; type: functional, cell-based
Malme-3M = experiment: In vitro cytotoxicity was determined against MALME-3M human melanoma cell line using NCI screen; type: functional, cell-based
IGROV-1 = experiment: In vitro cytotoxicity was determined against IGROVI human ovarian cell line using NCI screen; type: functional, cell-based
SNB-19 = experiment: In vitro cytotoxicity was determined against SNB19 human CNS tumor cell line using NCI screen; type: functional, cell-based
COLO 205 = experiment: In vitro cytotoxicity was determined against COLO-205 human colon tumor cell line using NCI screen; type: functional, cell-based
HT-29 = experiment: In vitro cytotoxicity was determined against HT-29 human colon tumor cell line using BACTEC screen; type: functional, cell-based
TE-671 = experiment: In vitro cytotoxicity was determined against TE671 human CNS tumor cell line using NCI screen; type: functional, cell-based
RPMI-8226 = experiment: In vitro cytotoxicity was determined against RPMI 8226 human leukemia cell line using NCI screen; type: functional, cell-based
SK-OV-3 = experiment: In vitro cytotoxicity was determined against SKOV-3 human ovarian cell line using NCI screen; type: functional, cell-based
SNB-78 = experiment: In vitro cytotoxicity was determined against SNB78 human CNS tumor cell line using NCI screen; type: functional, cell-based
MCF7 = experiment: In vitro cytotoxicity was determined against MCF-7M human breast tumor cell line using BACTEC screen; type: functional, cell-based
U-251 = experiment: In vitro cytotoxicity was determined against U251 human CNS tumor cell line using NCI screen; type: functional, cell-based
COLO 320 [9] = experiment: In vitro cytotoxicity was determined against COLO 320 human colon tumor cell line using BACTEC screen; type: functional, cell-based
COLO 320 [10] = experiment: In vitro cytotoxicity was determined against COLO 320 DM human colon tumor cell line using NCI screen; type: functional, cell-based

Work on `O=C(O)CCCc1ccc(N(CCCl)CCCl)cc1` [CHLORAMBUCIL] yielded a k' [1] of 0.00149 min⁻¹ and a half-life [2] of 7.75 h.
Work on `ClCC[Se]CCCl` yielded a half-life [2] of 0.004 h.
Work on `O=[Se](O)c1ccccc1` [BENZENE SELENOIC ACID] yielded an IC50 (L1210) of 3 µM.
Work on `ClCC[Se]c1ccccc1` yielded a half-life [2] of 0.031 h.
For `O=S(=O)(CCCl)c1ccccc1`, the k' [1] was less than 0.00012 min⁻¹, the half-life [2] was greater than 96 h and the IC50 (CCRF-CEM [3]) was 2.25 µM. For the same compound, the IC50 (L1210) was 2.3 µM.
In the case of `O=[N+]([O-])c1ccc([Se](=O)(=O)CCCl)cc1`, the k' [1] is reported as 0.0104 min⁻¹, the half-life [2] is reported as 1.08 h and the IC50 (CCRF-CEM [3]) is reported as 0.4 µM. The IC50 (L1210) was 0.9 µM.
Compound `CS(=O)(=O)OCCC[Se](=O)(=O)c1ccccc1` has a k' [1] of 0.00121 min⁻¹, a half-life [2] of 9.55 h and an IC50 (CCRF-CEM [3]) of 0.9 µM. For the same compound, the IC50 (L1210) was 1.2 µM.
`CC[Se](=O)(=O)c1ccccc1` gave a k' [1] of 0.00248 min⁻¹, a half-life [2] of 4.67 h and an IC50 (CCRF-CEM [3]) of 10 µM. For the same compound, the IC50 (L1210) was 5 µM.
Work on `COc1ccc([Se](=O)(=O)CCCl)cc1` yielded a k' [1] of 0.00125 min⁻¹, a half-life [2] of 9.25 h and an IC50 (CCRF-CEM [3]) of 0.14 µM. For the same compound, the IC50 (L1210) was 0.36 µM.
For `O=[Se](=O)(CCCl)c1ccccc1`, the IC50 (SF-539) was 6 µM, the IC50 (CCRF-CEM [4]) was 0.45 µM and the IC50 (UACC-62) was 3.7 µM. The IC50 (Homo sapiens [5]) was 0.06 µM, the IC50 (CCRF-SB) was 0.45 µM and the IC50 (KM-20L2) was 2.3 µM. The k' [1] was 0.00138 min⁻¹, the IC50 (SN12C [6]) was 4.6 µM and the half-life [2] was 8.37 h. For the same compound, the IC50 (M19-MEL) was 3.7 µM, the IC50 (UACC-257) was 3.7 µM and the IC50 (UO-31) was 4.6 µM. It also gave an IC50 (CCRF-CEM [3]) of 0.15 µM, an IC50 (SK-MEL-5) of 3.7 µM and an IC50 (K562) of 0.45 µM. The IC50 (SN12C [7]) was 4.6 µM, the IC50 (NCI-H460) was 4.3 µM and the IC50 (HCT-15) was 2.3 µM. For the same compound, the IC50 (HOP-62) was 4.3 µM, the IC50 (HOP-18) was 4.3 µM and the IC50 (A2780) was 7.8 µM. For the same compound, the IC50 (LOX IMVI) was 3.7 µM, the IC50 (SF-268) was 6 µM and the IC50 (SK-MEL-2) was 3.7 µM. The IC50 (OM-1) was greater than 4 µM, the IC50 (A498) was 4.6 µM and the IC50 (HCT-116) was 2.3 µM. It also gave an IC50 (HOP-19) of 4.3 µM, an IC50 (OVCAR-5) of 7.8 µM and an IC50 (Hs-578T) of 0.9 µM. It also gave an IC50 (L1210) of 0.55 µM, an IC50 (NCI-H23) of 4.3 µM and an IC50 (SF-295) of 6 µM. The IC50 (SK-MEL-28) was 3.7 µM, the IC50 (KM12) was 2.3 µM and the IC50 (SK-MES-1) was 0.15 µM. The IC50 (HCC 2998) was 2.3 µM, the IC50 (Homo sapiens [8]) was 2.2 µM and the IC50 (MOLT-4) was 0.45 µM. The IC50 (Malme-3M) was 3.7 µM, the IC50 (IGROV-1) was 7.8 µM and the IC50 (SNB-19) was 6 µM. For the same compound, the IC50 (COLO 205) was 2.3 µM, the IC50 (HT-29) was 1.9 µM and the IC50 (TE-671) was 6 µM. It also gave an IC50 (RPMI-8226) of 0.45 µM, an IC50 (SK-OV-3) of 7.8 µM and an IC50 (SNB-78) of 6 µM. It also gave an IC50 (MCF7) greater than 4 µM, an IC50 (U-251) of 6 µM and an IC50 (COLO 320 [9]) of 1.2 µM. It also gave an IC50 (COLO 320 [10]) of 2.3 µM.
`CS(=O)(=O)CS(=O)(=O)OCCCl` showed a k' [1] of 0.00123 min⁻¹, a half-life [2] of 9.4 h and an IC50 (L1210) of 3 µM.
